Screening results deposited in PubChem by The Scripps Research Institute Molecular Screening Center.
CHRM4 antagonist = blocks acetylcholine activation of human M4 receptor; CHO-hM4 cells, ACh EC80, Fluo-8 calcium fluorescence; inhibition, % at 3 µM; 0.73% of 360,000 active; AID 624125;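 active means inhibition above its plate's cutoff, the mean inhibition of sample wells plus 3 SD, cut at about 27% in these data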
M5 PAM = CHRM5 positive allosteric modulation; P08912; CHO-K1 hM5, Fluo-8 calcium, ACh EC20 PAM; 0% = ACh EC20, 100% = ACh EC100; activation, % at 3 µM; 0.3% of 360,000 active;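 active means activation above the run cutoff, the mean activation of all test compounds plus 3 SD, cut at about 18% in these data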
Target sequence (P08912 whole entry, looked up): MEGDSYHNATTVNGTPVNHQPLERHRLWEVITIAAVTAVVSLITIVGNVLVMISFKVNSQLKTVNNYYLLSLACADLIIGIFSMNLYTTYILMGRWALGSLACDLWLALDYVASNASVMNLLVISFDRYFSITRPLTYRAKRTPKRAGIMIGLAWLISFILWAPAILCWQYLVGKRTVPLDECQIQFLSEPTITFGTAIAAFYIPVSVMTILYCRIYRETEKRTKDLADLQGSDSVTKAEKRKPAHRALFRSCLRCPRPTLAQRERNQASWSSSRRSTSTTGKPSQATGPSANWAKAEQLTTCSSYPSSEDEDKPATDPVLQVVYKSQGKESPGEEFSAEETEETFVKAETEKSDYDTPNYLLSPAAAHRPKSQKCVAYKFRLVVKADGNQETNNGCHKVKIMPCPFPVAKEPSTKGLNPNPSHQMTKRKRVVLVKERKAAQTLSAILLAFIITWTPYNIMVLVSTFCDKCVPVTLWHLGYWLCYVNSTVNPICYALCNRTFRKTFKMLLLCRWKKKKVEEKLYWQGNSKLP
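Assay system: CHO-K1 hM5 cells / Incubation: Fluo-8 loading 80 min at 37 °C plus 30 min room temperature / Technique: Fluo-8 calcium dye fluorescence, kinetic read / Repeats: single replicate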
CHRM5 agonist = agonists of human muscarinic M5 receptor (CHRM5). P08912. CHO-K1 hM5 cells, Fluo-8 calcium fluorescence; 0% DMSO wells, 100% maximal acetylcholine response. activation, % at 3 µM. 0.19% of 360,000 active;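 active means activation above the run's mean over test compounds plus 3 SD, cut at about 23% in these data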;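 further: signal is peak over basal fluorescence ratio across the kinetic read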
M4 ag = agonists of human muscarinic M4 receptor (CHRM4) | P08173 | CHO-K1 hM4/Gqi5, Fluo-8 calcium fluorescence; vehicle 0%, full acetylcholine response 100% | activation, % at 3 µM | 0.14% of 360,000 active | AID 624127;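 active means activation above the run mean over all test wells plus 3 SD, cut at about 32% in these data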;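 further: peak over basal fluorescence ratio per well then scaled between controls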
M5 antag = CHRM5 antagonism in calcium assay; P08912; CHO-hM5 cells, Fluo-8 calcium fluorescence, ACh EC80; inhibition, % at 3 µM; 0.59% of 360,000 active;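 active means inhibition above a per-plate cutoff, the mean of that plate's test compounds plus 3 SD, cut at about 27% in these data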
M4 PAM = CHRM4 positive allosteric modulation | activation, % at 3 µM | P08173 | 0.4% of 360,000 active | CHO-K1 hM4/Gqi5, Fluo-8 calcium fluorescence, ACh EC20; 0% = ACh EC20, 100% = maximal ACh;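 active means activation above its plate's cutoff, the mean activation of sample wells plus 3 SD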
Large screens that a line does not name were inactive; ! = not confirmed by another sample. This is a sample that favours compounds with a hit; in the whole collection about 1.8% have one here.

Cc1ccc(NN2C(=O)C=C(c3ccc(Cl)cc3)C2=O)cc1	CHRM4 antagonist 70.4
COC(=O)CCCC1=CC2=CC(=O)C(C)(OC(=O)c3cccs3)C(=O)C2=CN1c1ccc(OC)cc1 (stereo not drawn)	CHRM4 antagonist 27
Cn1nc(C(=O)NCc2ccco2)c2ccccc2c1=O	M4 PAM 22.6
Cc1cc(=O)oc2cc(OC(=O)c3ccccc3)ccc12	none
COCCN(C(=O)COC(=O)c1cccnc1SC)c1c(N)n(Cc2ccccc2)c(=O)[nH]c1=O	M4 PAM 22
CC(C)c1ccc(C(C(=O)NC2CCCCC2)N(C(=O)c2csnn2)C2CC2)cc1 (stereo not drawn)	none
C=CCn1c(SCC(=O)Nc2cccnc2Cl)nnc1-c1ccc(Cl)cc1	M5 PAM 25.5, M5 antag 27.6
CCOC(=O)c1ccc(NC(=O)c2nc[nH]c2C(=O)NCCCNC(=O)c2[nH]cnc2C(=O)Nc2ccc(C(=O)OCC)cc2)cc1	none
CS(=O)(=O)N(Cc1ccc(C(=O)NN=C2CCCCCC2)cc1)c1ccccc1	M5 PAM 24.7
CCOC(=O)c1ccc(NC(=S)NCCc2ccccc2F)cc1	CHRM4 antagonist 29, M5 antag 30
O=C(Nc1nc2nccc(-c3ccccc3)n2n1)c1ccccc1	CHRM4 antagonist 100.1
CC(=O)Nc1ccc(S(=O)(=O)n2cnc(C)c2)cc1	none
CCCCNc1c(-c2ccc(SC3CCCCC3)c(OC)c2)nc2ccc(C)cn12	CHRM4 antagonist 35.3!
COc1ccc(S(=O)(=O)Nc2c(C(=O)O)[nH]c3ccc(OC)cc23)c(OC)c1	none
NNC1=N[C@H]2CS(=O)(=O)C[C@H]2S1	M4 PAM 24
COc1ccc(C[C@@H]2OC3(C=CC(=O)C=C3)O[C@H]2Cc2ccc(OC)cc2)cc1	CHRM4 antagonist 75.7
COc1cccc(C(N)c2nc(-c3csc4ccccc34)cs2)c1 (stereo not drawn)	none
O=Nc1nc2ncccn2c1-c1ccccc1	none
O=C(CSc1nc2ccccc2o1)N1c2ccccc2Sc2ccc(C(F)(F)F)cc21	none
CCN1CCN(Cc2ccc(NC(=O)Nc3ccccc3)cc2)CC1	none
O=C1CC(=O)N(CCNc2ncc(C(F)(F)F)cc2Cl)C(=O)N1	none
Cn1ccnc1C1CCCCN1Cc1nc(Cc2ccccc2F)no1 (stereo not drawn)	CHRM4 antagonist 83
Cc1cc(C(=O)NNC(=O)Cc2ccc(Cl)cc2)c(C)o1	none
CCOC(=O)C(CC)c1cc2n(c(=O)c1C#N)CCC21OCCO1 (stereo not drawn)	none
C/C(=N\NC(=O)c1ccc(NS(=O)(=O)c2cccs2)cc1)c1cccs1	none
Cc1c(Br)c([N+](=O)[O-])nn1CC(=O)N1CCc2ccccc21	none
CN1CCS/C1=C\C=C1/SC(=S)N(CC(=O)O)C1=O	CHRM5 agonist 48.6
CCN(CC)c1ccc(/C=C/c2ccc3ccc(OC)cc3[n+]2CC)cc1	CHRM4 antagonist 36, M5 antag 49
CCCc1nc2n[nH]c(N)c2c2c1CCCC2	M4 PAM 26.4
CC(C)NC(=O)N(C)C[C@H]1Oc2ccc(NC(=O)C3CC3)cc2C(=O)N([C@H](C)CO)C[C@@H]1C	none
Cc1cc(/C=C(\C#N)C(=O)N2CCOCC2)c(C)n1C1CCCC1	none
CCN(CC)c1ccc(/C=C(/C#N)c2nc3ccccc3[nH]2)c(OC(C)C)c1	M4 ag 56.9
Cc1ccc(NC(=O)CCNC(=O)c2ccco2)cc1	none
COc1ccc(CCNc2ncnc3sc(C)cc23)cc1OC	CHRM4 antagonist 26.9, M5 antag 37.1
O=C(OCCN1C(=O)c2cccc3c(N4CCOCC4)ccc(c23)C1=O)c1ccccc1Cl	CHRM4 antagonist 40.1, M5 antag 44.7
CCc1nc2c(OCc3ccc(F)cc3)cccn2c1N(C)C(=O)c1ccc(C)cc1	none
COc1ccc(N(CC(C)C)S(=O)(=O)c2nnc(NC(=O)CC(C)C)s2)cc1	none
CN(C(=O)CSc1nc2[nH]ncc2c(=O)[nH]1)c1ccccc1	M4 PAM 18.5
CCn1c(SCC(=O)NC2CC2)nnc1C(C)Oc1ccccc1 (stereo not drawn)	none
Cc1ccc(C2N(c3ccccc3)C(=S)N3CCCN23)cc1 (stereo not drawn)	CHRM4 antagonist 48
COc1ccc(-c2csc(NC(C)=O)n2)cc1OC	none
COc1ccc(CC(=O)OCC(=O)N2CCc3ccccc32)cc1OC	none
COc1ccc(NS(=O)(=O)c2cccc(C(=O)NCC3(N(C)C)CCCCC3)c2)cc1	none
CC1(C)COC(Cc2ccccc2)=N1	none
CCCCN1C(=O)C(CC(=O)NC2CCCC2)CC(C(=O)N2CCOCC2)=C1C (stereo not drawn)	none
CCCCOC(=O)Nc1ccc2c(C)cc(=O)oc2c1	M4 PAM 30
COc1ccc(NC(=O)c2cc(=O)c3ccccc3o2)cc1Cl	M4 PAM 23
Cn1nc(C(=O)NCCN2CCOCC2)c2ccccc2c1=O	none
CCN=C(NCC)SC1CC(=O)N(c2ccc(OC)cc2)C1=O (stereo not drawn)	none
O=C(NNc1c2ccccc2nc2ccccc12)c1ccccc1O	M5 antag 34.0
CC(=O)N1CC2(CC(c3ccccc3F)=NO2)CN1c1ccc(Cl)cc1 (stereo not drawn)	none
Fc1ccc(C2N(c3ccccc3)C(=S)N3CCCN23)cc1 (stereo not drawn)	none
Nc1nc(-c2ccc3c(c2)OCCO3)cs1	none
COc1cc(/C=C2\SC(=S)N(Nc3ccccc3)C2=O)ccc1O	CHRM4 antagonist 27, CHRM5 agonist 29, M4 ag 45, M5 antag 29
CSc1nc(N)nc(SCC(=O)Nc2ccc(Cl)cc2)c1C#N	none
O=S(=O)(Nc1ccc2c(c1)OCO2)c1cccs1	M5 PAM 33.6
CCOc1ccc(NC(=NCc2ccc3c(c2)OCO3)SC2CC(=O)N(c3ccc(OCC)cc3)C2=O)cc1 (stereo not drawn)	M5 PAM 19
Cn1c(CNC(=O)C2CCCCC2)cc2cc(Cl)ccc21	M4 PAM 17.4
CCNc1nc(NCC)nc(N(C#N)C(C)C)n1	none
